Data on 31 compounds can be found in ChEMBL document CHEMBL4400513, “Aurone derivatives as promising antibacterial agents against resistant Gram-positive pathogens” (Eur J Med Chem, 2019).

Converted amounts (≈) assume the structure as drawn.

One series has as its system Staphylococcus aureus. The series is described as follows: Antimicrobial activity against methicillin-resistant Staphylococcus aureus after 18 to 24 hrs in aerobic condition by two-fold serial dilutions method. It is filed as functional. Summed up:
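Strains grown on LB at 37 °C aerobically, then in Mueller-Hinton broth overnight at 200 rpm and brought to log phase (OD600 ~0.6). About 10^5 bacteria/mL exposed to two-fold serial dilutions 0–500 µM, DMSO 0.2% final as control. Aerobic incubation at 37 °C for 18–24 h; OD600 read; MIC = lowest concentration inhibiting visible growth. n = 3.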

For another series, the system named is Pseudomonas aeruginosa. The series is described as follows: Antimicrobial activity against Pseudomonas aeruginosa after 18 to 24 hrs in aerobic condition by two-fold serial dilutions method. It counts as functional. Summed up: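 Colonies grown overnight (~16 h) in Mueller-Hinton broth at 37 °C, 200 rpm, diluted 1/100 and grown to log phase (OD600 ~0.6), then diluted to ~10^5 bacteria/mL. Exposed to 0 to 500 µM in 1:2 series (0.2% DMSO final control), aerobic, 37 °C, 18–24 h. OD600 read; MIC = lowest concentration without visible growth; n = 3.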

The test system of a further series is BEAS-2B. The series is described as follows: Cytotoxicity against human BEAS2B cells assessed as reduction in cell viability after 48 hrs by Resazurin dye-based assay. The note with it: for IC50: Homo sapiens, BEAS-2B; for Activity: human, beas-2b. Summed up: (§1)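 Normal human lung epithelial (BEAS-2B) and lung fibroblast (IMR-90) cells were grown in DMEM with 10% FCS. Cells were seeded at ~10^4/well, grown to confluence (48–72 h), then exposed to increasing concentrations for 48 h at 37 °C, 5% CO2, with 0.2% DMSO as control. Resazurin was added for 4 h and fluorescence read at 530/590 nm. Viability was normalized to DMSO wells and IC50 calculated.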

Another series concerns IMR-90. The series is described as follows: Cytotoxicity against human IMR90 cells assessed as reduction in cell viability after 48 hrs by Resazurin dye-based assay. Conditions: for IC50: Homo sapiens, IMR-90, 48 h; for Activity: human, imr-90, 48 h. A digest of the protocol: as §1
For orientation: Resazurin is reduced to fluorescent resorufin, in cell work by metabolically active cells.

Broadly, the MIC is the smallest concentration in the dilution series that meets the test's criterion for growth inhibition. Lower therefore signals a more susceptible organism. `O=C1/C(=C/c2ccc(O)cc2)Oc2cc(O)ccc21`: the minimum inhibitory concentration (MIC) with Staphylococcus aureus and against Pseudomonas aeruginosa was above 500 µM in each case.

For the compound `O=C1/C(=C/c2cccc(O)c2)Oc2cc(O)ccc21`, the MIC in the series with Staphylococcus aureus and against Pseudomonas aeruginosa was above 500 µM each time.

Consider `COc1ccc2c(c1)O/C(=C\c1ccc(OC)c(OC)c1)C2=O`, for which the MIC against Staphylococcus aureus and in the series on Pseudomonas aeruginosa was above 500 µM throughout.

As usually defined, the IC50 is the concentration that inhibits the measured activity by half. Regarding `O=C1/C(=C/c2ccc(C3CCCCC3)cc2)Oc2cc(O)cc(O)c21`, the MIC against Staphylococcus aureus is 7.8 µM (≈ 2.62 µg/mL); with Pseudomonas aeruginosa, above 500 µM. The IC50 is 33 µM in the series with BEAS-2B and 31 µM in the series on IMR-90. For the same compound, the Activity entry in the series with BEAS-2B and in the series on IMR-90 was “Dose-dependent effect” in each case.

As to `O=C1/C(=C/c2ccc(O)cc2)Oc2cc(O)cc(O)c21`, the minimum inhibitory concentration (MIC) in the series on Staphylococcus aureus was 62.5 to 125 µM (≈ 16.9 to 33.8 µg/mL); in the series with Pseudomonas aeruginosa, above 500 µM.

On to `O=C1/C(=C/c2cccc(O)c2O)Oc2c(O)cccc21`, for which the minimum inhibitory concentration (MIC) in the series with Staphylococcus aureus was 250 µM (≈ 67.6 µg/mL); with Pseudomonas aeruginosa it was above 500 µM.

As to `COc1cccc(OC)c1/C=C1\Oc2cccc(O)c2C1=O`, the MIC against Staphylococcus aureus is 250 µM (≈ 74.6 µg/mL); against Pseudomonas aeruginosa, above 500 µM.

For the compound `CC(C)(C)c1ccc(/C=C2\Oc3cccc(O)c3C2=O)cc1`, the MIC against Staphylococcus aureus and against Pseudomonas aeruginosa was above 500 µM throughout.

Regarding `Cc1ccc(/C=C2\Oc3cccc(O)c3C2=O)c(C)c1`, the minimum inhibitory concentration (MIC) in the series on Staphylococcus aureus and against Pseudomonas aeruginosa was above 500 µM in each case.

Turning to `O=C1/C(=C/c2ccc(O)c(O)c2)Oc2cccc(O)c21`, the MIC in the series on Staphylococcus aureus is 125 to 250 µM (≈ 33.8 to 67.6 µg/mL); in the series on Pseudomonas aeruginosa it was above 500 µM.

Take `O=C1/C(=C/c2ccc(O)c(O)c2)Oc2c(O)cccc21`: the MIC was 125 to 250 µM (≈ 33.8 to 67.6 µg/mL) in the series on Staphylococcus aureus and above 500 µM in the series on Pseudomonas aeruginosa.

For `CCCCc1ccc(/C=C2\Oc3cc(OC)cc(OC)c3C2=O)cc1`, the minimal inhibitory concentration (MIC) against Staphylococcus aureus and in the series on Pseudomonas aeruginosa was above 500 µM in each case.

Consider `CN1CCN(c2ccc(/C=C3\Oc4cc(O)ccc4C3=O)cc2)CC1`, for which the minimal inhibitory concentration (MIC) in the series on Staphylococcus aureus and against Pseudomonas aeruginosa was above 500 µM throughout.

Turning to `COc1ccc(/C=C2\Oc3cc(OC)cc(OC)c3C2=O)c(OC)c1`, the minimal inhibitory concentration (MIC) in the series with Staphylococcus aureus and against Pseudomonas aeruginosa was above 500 µM in each case.

For the compound `COc1cc(OC)c(/C=C2\Oc3cccc(O)c3C2=O)c(OC)c1`, the MIC against Staphylococcus aureus is 250 µM (≈ 82.1 µg/mL); against Pseudomonas aeruginosa, above 500 µM.

`COc1cc(OC)c2c(c1)O/C(=C\c1ccc(C)cc1C)C2=O`: the minimum inhibitory concentration (MIC) with Staphylococcus aureus and against Pseudomonas aeruginosa was above 500 µM throughout.

For `O=C1/C(=C/c2cc(O)c(O)c(O)c2)Oc2c(O)cccc21`, the figures for the MIC in the series on Staphylococcus aureus and in the series on Pseudomonas aeruginosa were 125 to 250 µM (≈ 35.8 to 71.6 µg/mL) and above 500 µM, respectively.

Consider `COc1cc(OC)c2c(c1)O/C(=C\c1ccccc1O)C2=O`, for which the MIC in the series on Staphylococcus aureus and in the series with Pseudomonas aeruginosa was above 500 µM throughout.

In the case of `O=C1/C(=C/c2ccccc2)Oc2ccccc21` [(Z)-AURONE], the minimal inhibitory concentration (MIC) in the series on Staphylococcus aureus and in the series with Pseudomonas aeruginosa was above 500 µM throughout.

Turning to `O=C1/C(=C/c2ccccc2)Oc2cccc(O)c21`, the MIC with Staphylococcus aureus and with Pseudomonas aeruginosa was above 500 µM throughout.

In the case of `CCCCc1ccc(/C=C2\Oc3cc(O)cc(O)c3C2=O)cc1`, the minimal inhibitory concentration (MIC) was 15.6 to 31.2 µM (≈ 4.84 to 9.7 µg/mL) with Staphylococcus aureus and above 500 µM in the series with Pseudomonas aeruginosa. For the same compound, the 50% inhibitory concentration (IC50) in the series on BEAS-2B stood at 90 µM; with IMR-90, 80 µM. Besides, the Activity result in the series with BEAS-2B and with IMR-90 was “Dose-dependent effect” throughout.

As to `CCCCc1ccc(/C=C2\Oc3cccc(O)c3C2=O)cc1`, the MIC with Staphylococcus aureus and in the series on Pseudomonas aeruginosa was above 500 µM in each case.

Take `O=C1/C(=C/c2ccccc2)Oc2c(O)cccc21`: the minimal inhibitory concentration (MIC) with Staphylococcus aureus and in the series with Pseudomonas aeruginosa was above 500 µM each time.

For the compound `O=C(O)c1ccc(/C=C2\Oc3c(O)cccc3C2=O)cc1`, the MIC against Staphylococcus aureus and against Pseudomonas aeruginosa was above 500 µM throughout.

For the compound `O=C1/C(=C/c2ccccc2O)Oc2cc(O)ccc21`, the minimal inhibitory concentration (MIC) in the series on Staphylococcus aureus and in the series with Pseudomonas aeruginosa was above 500 µM throughout.

With `CC(C)c1ccc(/C=C2\Oc3cccc(O)c3C2=O)cc1`, the MIC in the series on Staphylococcus aureus and in the series on Pseudomonas aeruginosa was above 500 µM in each case.

As to `CCc1ccc(/C=C2\Oc3cccc(O)c3C2=O)cc1`, the minimal inhibitory concentration (MIC) against Staphylococcus aureus was 62.5 to 125 µM (≈ 16.6 to 33.3 µg/mL); in the series on Pseudomonas aeruginosa, above 500 µM.

In the case of `O=C1/C(=C/c2ccc(O)cc2)Oc2cccc(O)c21`, the MIC is 125 to 250 µM (≈ 31.8 to 63.6 µg/mL) against Staphylococcus aureus and above 500 µM in the series with Pseudomonas aeruginosa.

For `O=C1/C(=C/c2ccc(O)cc2)Oc2ccccc21`, the minimum inhibitory concentration (MIC) against Staphylococcus aureus and in the series with Pseudomonas aeruginosa was above 500 µM throughout.

As to `O=C1/C(=C/c2cccc(O)c2)Oc2cc(O)cc(O)c21`, the MIC in the series on Staphylococcus aureus was 125 to 250 µM (≈ 33.8 to 67.6 µg/mL); against Pseudomonas aeruginosa, above 500 µM.

For the compound `CN1CCN(c2ccc(/C=C3\Oc4cccc(O)c4C3=O)cc2)CC1`, the minimal inhibitory concentration (MIC) in the series with Staphylococcus aureus and in the series with Pseudomonas aeruginosa was above 500 µM throughout.
